Test results as given in ChEMBL document CHEMBL1158372, “Design, synthesis, and biological evaluation of novel triazole derivatives as inhibitors of cytochrome P450 14alpha-demethylase” (2009).
Converted amounts (≈) assume the structure as drawn.

Experiments:
Type in all cases: functional
Candida albicans = test: Antifungal activity against Candida albicans ATCC 76615 after 24 hrs by micro-broth dilution method; details: ATCC 76615, 24 h
Method in brief: (§1)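 NCCLS (M27-A2) broth microdilution in 96-well format. Compounds in DMSO, serially diluted in growth medium, inoculated, incubated at 35 °C, and read at 24 h (C. albicans ATCC76615) or 72 h (Cry. neoformans ATCC32609). MIC80 is the first well with about 80% less growth than the drug-free well. Three independent runs per agent; the mean of replicates is reported.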

Cryptococcus neoformans = test: Antifungal activity against Cryptococcus neoformans ATCC 32609 after 72 hrs by micro-broth dilution method; details: ATCC 32609, 72 h; method in brief: as §1
Candida parapsilosis = test: Antifungal activity against Candida parapsilosis by micro-broth dilution method; details: Lodderomyces parapsilosis
Method in brief: (§2)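 Broth microdilution in 96-well plates following the NCCLS method. DMSO solutions of test agents were serially diluted in growth medium, inoculated, and incubated at 35 °C. MIC80 is the first well showing roughly 80% growth reduction versus the drug-free control. C. albicans ATCC76615 and Cry. neoformans ATCC32609 served as quality-control strains. Each test was done three times; the mean of replicates is reported.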

Candida tropicalis = test: Antifungal activity against Candida tropicalis by micro-broth dilution method; method in brief: as §2
Trichophyton rubrum = test: Antifungal activity against Trichophyton rubrum by micro-broth dilution method; method in brief: as §2
Pichia kudriavzevii = test: Antifungal activity against Candida krusei by micro-broth dilution method; method in brief: as §2
Nannizzia gypsea = test: Antifungal activity against Microsporum gypseum by micro-broth dilution method; method in brief: as §2
Aspergillus fumigatus = test: Antifungal activity against Aspergillus fumigatus by micro-broth dilution method; method in brief: as §2

Compound | MIC80 (Candida albicans) | MIC80 (Cryptococcus neoformans) | MIC80 (Candida parapsilosis) | MIC80 (Candida tropicalis) | MIC80 (Trichophyton rubrum) | MIC80 (Pichia kudriavzevii) | MIC80 (Nannizzia gypsea) | MIC80 (Aspergillus fumigatus)
CCC(C)n1ncn(-c2ccc(N3CCN(c4ccc(OCC5COC(Cn6cncn6)(c6ccc(Cl)cc6Cl)O5)cc4)CC3)cc2)c1=O (stereo not drawn) [ITRACONAZOLE] | 0.0625 µg/mL (≈ 0.0886 µM) | 0.125 µg/mL (≈ 0.177 µM) | 0.125 µg/mL (≈ 0.177 µM) | 0.125 µg/mL (≈ 0.177 µM) | 0.125 µg/mL (≈ 0.177 µM) | 0.5 µg/mL (≈ 0.709 µM) | 0.0625 µg/mL (≈ 0.0886 µM) | 0.5 µg/mL (≈ 0.709 µM)
C=CCN(Cc1ccc(C(=O)Oc2ccc(Cl)cc2)cc1)CC(O)(Cn1cncn1)c1ccc(F)cc1F (stereo not drawn) | 1 µg/mL (≈ 1.86 µM) | 16 µg/mL (≈ 29.7 µM) | 1 µg/mL (≈ 1.86 µM) | 4 µg/mL (≈ 7.42 µM) | 4 µg/mL (≈ 7.42 µM) | 4 µg/mL (≈ 7.42 µM) | 0.25 µg/mL (≈ 0.464 µM) | > 64 µg/mL
C=CCN(Cc1ccc(Cl)cc1)CC(O)(Cn1cncn1)c1ccc(F)cc1F (stereo not drawn) | 0.25 µg/mL (≈ 0.597 µM) | 0.25 µg/mL (≈ 0.597 µM) | 0.25 µg/mL (≈ 0.597 µM) | 0.25 µg/mL (≈ 0.597 µM) | 0.25 µg/mL (≈ 0.597 µM) | 0.0625 µg/mL (≈ 0.149 µM) | 0.0625 µg/mL (≈ 0.149 µM) | 16 µg/mL (≈ 38.2 µM)
C=CCN(Cc1cccc(F)c1)CC(O)(Cn1cncn1)c1ccc(F)cc1F (stereo not drawn) | 0.0156 µg/mL (≈ 0.0388 µM) | 0.0625 µg/mL (≈ 0.155 µM) | 0.0625 µg/mL (≈ 0.155 µM) | 0.0625 µg/mL (≈ 0.155 µM) | 0.25 µg/mL (≈ 0.621 µM) | 0.0625 µg/mL (≈ 0.155 µM) | 0.0156 µg/mL (≈ 0.0388 µM) | > 64 µg/mL
C=CCN(Cc1ccc(C(=O)OCC(C)C)cc1)CC(O)(Cn1cncn1)c1ccc(F)cc1F (stereo not drawn) | 1 µg/mL (≈ 2.06 µM) | 1 µg/mL (≈ 2.06 µM) | 0.25 µg/mL (≈ 0.516 µM) | 1 µg/mL (≈ 2.06 µM) | 0.0625 µg/mL (≈ 0.129 µM) | 1 µg/mL (≈ 2.06 µM) | 0.25 µg/mL (≈ 0.516 µM) | > 64 µg/mL
C=CCN(Cc1ccccc1Br)CC(O)(Cn1cncn1)c1ccc(F)cc1F (stereo not drawn) | 0.0625 µg/mL (≈ 0.135 µM) | 0.25 µg/mL (≈ 0.54 µM) | 0.25 µg/mL (≈ 0.54 µM) | 0.0625 µg/mL (≈ 0.135 µM) | 0.25 µg/mL (≈ 0.54 µM) | 0.25 µg/mL (≈ 0.54 µM) | 0.0156 µg/mL (≈ 0.0337 µM) | > 64 µg/mL
C=CCN(Cc1ccc(F)cc1)CC(O)(Cn1cncn1)c1ccc(F)cc1F (stereo not drawn) | 0.0156 µg/mL (≈ 0.0388 µM) | 0.0625 µg/mL (≈ 0.155 µM) | 0.0625 µg/mL (≈ 0.155 µM) | 0.0625 µg/mL (≈ 0.155 µM) | 1 µg/mL (≈ 2.48 µM) | 0.0625 µg/mL (≈ 0.155 µM) | 0.0156 µg/mL (≈ 0.0388 µM) | > 64 µg/mL
C=CCN(Cc1ccc(C(=O)OCCCCC)cc1)CC(O)(Cn1cncn1)c1ccc(F)cc1F (stereo not drawn) | 1 µg/mL (≈ 2.01 µM) | 1 µg/mL (≈ 2.01 µM) | 1 µg/mL (≈ 2.01 µM) | 1 µg/mL (≈ 2.01 µM) | 0.25 µg/mL (≈ 0.501 µM) | 1 µg/mL (≈ 2.01 µM) | 1 µg/mL (≈ 2.01 µM) | > 64 µg/mL
C=CCN(Cc1ccccc1C)CC(O)(Cn1cncn1)c1ccc(F)cc1F (stereo not drawn) | 0.0156 µg/mL (≈ 0.0392 µM) | 0.0625 µg/mL (≈ 0.157 µM) | 0.0625 µg/mL (≈ 0.157 µM) | 0.0625 µg/mL (≈ 0.157 µM) | 0.0625 µg/mL (≈ 0.157 µM) | 0.0625 µg/mL (≈ 0.157 µM) | 0.0039 µg/mL (≈ 0.00979 µM) | > 64 µg/mL
C=CCN(Cc1ccc(C(=O)OC(C)C)cc1)CC(O)(Cn1cncn1)c1ccc(F)cc1F (stereo not drawn) | 0.25 µg/mL (≈ 0.531 µM) | 1 µg/mL (≈ 2.13 µM) | 1 µg/mL (≈ 2.13 µM) | 1 µg/mL (≈ 2.13 µM) | 1 µg/mL (≈ 2.13 µM) | 0.25 µg/mL (≈ 0.531 µM) | 0.0156 µg/mL (≈ 0.0332 µM) | > 64 µg/mL
C=CCN(Cc1ccc(Cl)cc1Cl)CC(O)(Cn1cncn1)c1ccc(F)cc1F (stereo not drawn) | 1 µg/mL (≈ 2.21 µM) | 1 µg/mL (≈ 2.21 µM) | 0.25 µg/mL (≈ 0.551 µM) | 0.25 µg/mL (≈ 0.551 µM) | 1 µg/mL (≈ 2.21 µM) | 0.25 µg/mL (≈ 0.551 µM) | 1 µg/mL (≈ 2.21 µM) | 16 µg/mL (≈ 35.3 µM)
C=CCN(Cc1ccc(C)cc1)CC(O)(Cn1cncn1)c1ccc(F)cc1F (stereo not drawn) | 0.0156 µg/mL (≈ 0.0392 µM) | 0.0625 µg/mL (≈ 0.157 µM) | 0.25 µg/mL (≈ 0.627 µM) | 0.25 µg/mL (≈ 0.627 µM) | 1 µg/mL (≈ 2.51 µM) | 0.0625 µg/mL (≈ 0.157 µM) | 0.0156 µg/mL (≈ 0.0392 µM) | > 64 µg/mL
C=CCN(Cc1ccc([N+](=O)[O-])cc1)CC(O)(Cn1cncn1)c1ccc(F)cc1F (stereo not drawn) | 0.0156 µg/mL (≈ 0.0363 µM) | 0.25 µg/mL (≈ 0.582 µM) | 0.0625 µg/mL (≈ 0.146 µM) | 0.25 µg/mL (≈ 0.582 µM) | 0.25 µg/mL (≈ 0.582 µM) | 0.0625 µg/mL (≈ 0.146 µM) | 0.0156 µg/mL (≈ 0.0363 µM) | > 64 µg/mL
C=CCN(Cc1ccc(C(=O)Oc2ccccc2C(=O)OC)cc1)CC(O)(Cn1cncn1)c1ccc(F)cc1F (stereo not drawn) | 0.0625 µg/mL (≈ 0.111 µM) | > 64 µg/mL | 4 µg/mL (≈ 7.11 µM) | 16 µg/mL (≈ 28.4 µM) | 64 µg/mL (≈ 114 µM) | 16 µg/mL (≈ 28.4 µM) | 4 µg/mL (≈ 7.11 µM) | > 64 µg/mL
C=CCN(Cc1ccc(Br)cc1)CC(O)(Cn1cncn1)c1ccc(F)cc1F (stereo not drawn) | 0.0625 µg/mL (≈ 0.135 µM) | 0.25 µg/mL (≈ 0.54 µM) | 0.25 µg/mL (≈ 0.54 µM) | 0.25 µg/mL (≈ 0.54 µM) | 0.25 µg/mL (≈ 0.54 µM) | 0.0625 µg/mL (≈ 0.135 µM) | 0.0625 µg/mL (≈ 0.135 µM) | 4 µg/mL (≈ 8.63 µM)
C=CCN(Cc1ccccc1Cl)CC(O)(Cn1cncn1)c1ccc(F)cc1F (stereo not drawn) | 0.0156 µg/mL (≈ 0.0372 µM) | 0.25 µg/mL (≈ 0.597 µM) | 0.0625 µg/mL (≈ 0.149 µM) | 0.25 µg/mL (≈ 0.597 µM) | 1 µg/mL (≈ 2.39 µM) | 0.0625 µg/mL (≈ 0.149 µM) | 0.0625 µg/mL (≈ 0.149 µM) | > 64 µg/mL
